Measured values: ChEMBL document CHEMBL3576780, “Effects of resveratrol on benign prostatic hyperplasia by the regulation of inflammatory and apoptotic proteins” (2015)
Active and inactive are the calls of the source.

How the values were obtained:
Format in all cases: functional, organism-based
[1] = system: Rattus norvegicus; assay: Reduction in proliferating cell nuclear antigen expression in prostate tissue in BPH-induced Sprague-Dawley rat model at 5 mg/kg, po daily for 4 weeks by Western blot analysis
[2] = system: Rattus norvegicus; assay: Reduction in prostate weight in BPH-induced Sprague-Dawley rat model at 5 mg/kg, po daily for 4 weeks in presence testosterone propionate of 10 mg/kg, intramuscular injection for 4 weeks; conditions: Prostate gland
[3] = system: Rattus norvegicus; assay: Reduction in proliferating cell nuclear antigen in prostate tissue expression in BPH-induced Sprague-Dawley rat model at 1 mg/kg, ip daily for 4 weeks by Western blot analysis
How it was run: (§1)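 Prostate homogenized in lysis buffer, 30 μg protein run on SDS-PAGE, PVDF blot, antibody probing, ECL detection, β-actin internal control, densitometry. Mean ± SEM, n = 6 rats/group; one-way ANOVA with Dunnett's test.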

[4] = system: Rattus norvegicus; assay: Reduction in 5alpha-reductase mRNA level in prostate tissue in BPH-induced Sprague-Dawley rat model at 1 mg/kg, ip daily for 4 weeks by quantitative real-time PCR analysis; conditions: Prostate gland
How it was run: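 Prostate tissue 5α-reductase 2 mRNA quantified by real-time PCR in male Sprague-Dawley rats given testosterone propionate 10 mg/kg im daily for 4 weeks plus daily treatment; mean ± SEM, n = 6 rats/group.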

[5] = system: Rattus norvegicus; assay: Reduction in thickness of epithelium tissue in prostate tissue in BPH-induced Sprague-Dawley rat model at 1 mg/kg, ip daily for 4 weeks by Hematoxylin and eosin staining based microscopy; conditions: Prostate gland
How it was run: (§2)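 Prostates fixed in 4% buffered formalin, paraffin embedded, cut at 4 μm, stained with H&E and imaged at original magnification 40×. Epithelial thickness measured by pathologists. Rats received testosterone propionate 10 mg/kg im daily for 4 weeks with daily treatment; n = 6 per group.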

[6] = system: Rattus norvegicus; assay: Reduction in iNOS expression in prostate tissue in BPH-induced Sprague-Dawley rat model at 1 mg/kg, ip daily for 4 weeks by Western blot analysis; conditions: Prostate gland
[7] = system: Rattus norvegicus; assay: Reduction in COX2 expression in prostate tissue in BPH-induced Sprague-Dawley rat model at 1 mg/kg, ip daily for 4 weeks by Western blot analysis; conditions: Prostate gland; how it was run: as §1
[8] = system: Rattus norvegicus; assay: Reduction in procaspase 3 expression in prostate tissue in BPH-induced Sprague-Dawley rat model at 1 mg/kg, ip daily for 4 weeks by Western blot analysis; conditions: Prostate gland; how it was run: as §1
[9] = system: Rattus norvegicus; assay: Reduction in PARP1 expression in prostate tissue in BPH-induced Sprague-Dawley rat model at 1 mg/kg, ip daily for 4 weeks by Western blot analysis; conditions: Prostate gland; how it was run: as §1
[10] = system: Rattus norvegicus; assay: Reduction in Bcl2 expression in prostate tissue in BPH-induced Sprague-Dawley rat model at 1 mg/kg, ip daily for 4 weeks by Western blot analysis; conditions: Prostate gland
[11] = system: Rattus norvegicus; assay: Reduction in Bcl-xL expression in prostate tissue in BPH-induced Sprague-Dawley rat model at 1 mg/kg, ip daily for 4 weeks by Western blot analysis; conditions: Prostate gland; how it was run: as §1
[12] = system: Rattus norvegicus; assay: Increase in Bax expression in prostate tissue in BPH-induced Sprague-Dawley rat model at 1 mg/kg, ip daily for 4 weeks by Western blot analysis; conditions: Prostate gland; how it was run: as §1
[13] = system: Rattus norvegicus; assay: Reduction in Bcl2 to Bax ratio in prostate tissue in BPH-induced Sprague-Dawley rat model at 1 mg/kg, ip daily for 4 weeks by Western blot analysis; conditions: Prostate gland
How it was run: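 Male Sprague-Dawley rats, BPH induced by daily im testosterone propionate 10 mg/kg for 4 weeks with daily dosing. Prostate lysate (30 μg protein) Western blotted; Bax and Bcl-2 band densities normalized to β-actin and expressed as Bax/Bcl-2 ratio. Mean ± SEM, n = 6 rats/group.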

[14] = system: Rattus norvegicus; assay: Reduction in prostate cell proliferation and gland development in BPH-induced Sprague-Dawley rat model at 1 mg/kg, ip daily for 4 weeks by Hematoxylin and eosin staining based microscopy; how it was run: as §2
[15] = system: Rattus norvegicus; assay: Reduction in prostate weight in BPH-induced Sprague-Dawley rat model at 1 mg/kg, ip daily for 4 weeks in presence testosterone propionate of 10 mg/kg, intramuscular injection for 4 weeks; conditions: Prostate gland

Measured: inhibition

CC(C)(C)NC(=O)[C@H]1CC[C@H]2[C@@H]3CC[C@H]4NC(=O)C=C[C@]4(C)[C@H]3CC[C@]12C
active: [1] | [2]

Oc1ccc(/C=C/c2cc(O)cc(O)c2)cc1
not listed: [1] | [2]
active: all other assays above
